Source: ChEMBL document CHEMBL3102810, “Alkylamino derivatives of pyrazinamide: synthesis and antimycobacterial evaluation” (Bioorg Med Chem Lett, 2014)
Values after ≈ are worked out from the molar mass of the structure shown. Active and inactive are the calls of the source. The rule behind the calls is not given here.

What was measured:
[1] = test system: Staphylococcus epidermidis; test: Antibacterial activity against Staphylococcus epidermidis H 6966/08 after 24 hrs by microdilution broth method; assay type: functional; conditions: H 6966/08, 24 h
Summary of the method: (§1)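 Antibacterial screen with compound concentrations up to a highest level of 500 µM. Results expressed as MIC in µM.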

[2] = test system: Staphylococcus epidermidis; test: Antibacterial activity against Staphylococcus epidermidis H 6966/08 after 48 hrs by microdilution broth method; assay type: functional; conditions: for MIC95: H 6966/08, 48 h; summary of the method: as §1
[3] = test system: Mycobacterium avium; test: Antimycobacterial activity against pyrazinamide-resistant Mycobacterium avium CNCTC My 152/73 after 5 days by microplate alamar blue assay; assay type: functional; conditions: CNCTC My 152/73, 120 h
Summary of the method: (§2)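 Microplate alamar blue assay run at pH 5.6, using conditions optimized for pyrazinamide. Strains came from the Czech National Collection of Type Cultures. MIC was read in µg/mL and converted to µM using molecular weight.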

[4] = test system: HepG2; test: Cytotoxicity against human HepG2 cells after 24 hrs; assay type: cell-based; conditions: HepG2, 24 h
Summary of the method: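 HepG2 human liver cells; loss of viability measured by a colorimetric tetrazolium-reduction assay. IC50 derived from the toxicity curves. Where limited solubility in the culture medium capped the tested concentration, only an estimate of the toxic concentration was given.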

[5] = Selectivity index, ratio of IC50 for human HepG2 cells to MIC for Mycobacterium tuberculosis H37Rv CNCTC My 331/88; assay type: toxicity, cell-based; conditions: read-out: Selectivity Index
Summary of the method: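 HepG2 human liver cell viability was measured by a colorimetric tetrazolium-reduction assay, and IC50 was derived from the toxicity curves. MIC against M. tuberculosis H37Rv came from the alamar blue microplate assay at pH 5.6. SI = IC50/MIC, both in molar units.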

[6] = Lipophilicity, log K of the compound by HPLC analysis; assay type: physicochemical
[7] = test system: Mycobacterium avium; test: Antimycobacterial activity against pyrazinamide-resistant Mycobacterium avium CNCTC My 80/72 after 5 days by microplate alamar blue assay; assay type: functional; conditions: CNCTC My 80/72, 120 h; summary of the method: as §2
[8] = test system: Mycobacterium kansasii; test: Antimycobacterial activity against pyrazinamide-resistant Mycobacterium kansasii CNCTC My 235/80 after 5 days by microplate alamar blue assay; assay type: functional; conditions: CNCTC My 235/80, 120 h; summary of the method: as §2
[9] = test system: Mycobacterium tuberculosis; test: Antimycobacterial activity against Mycobacterium tuberculosis H37Rv CNCTC My 331/88 after 5 days by microplate alamar blue assay; assay type: functional; conditions: H37Rv CNCTC My 331/88, 120 h; summary of the method: as §2
[10] = test system: Trichophyton mentagrophytes; test: Antifungal activity against Trichophyton mentagrophytes 445 after 72 to 120 hrs by microdilution broth method; assay type: functional, organism-based
[11] = test system: Lichtheimia corymbifera; test: Antifungal activity against Absidia corymbifera 272 after 72 to 120 hrs by microdilution broth method; assay type: functional, organism-based
[12] = test system: Aspergillus fumigatus; test: Antifungal activity against Aspergillus fumigatus 231 after 72 to 120 hrs by microdilution broth method; assay type: functional, organism-based
[13] = test system: Nakaseomyces glabratus; test: Antifungal activity against Candida glabrata 20/I after 72 to 120 hrs by microdilution broth method; assay type: functional, organism-based
[14] = test system: Trichosporon asahii; test: Antifungal activity against Trichosporon asahii 1188 after 72 to 120 hrs by microdilution broth method; assay type: functional, organism-based
[15] = test system: Pichia kudriavzevii; test: Antifungal activity against Candida krusei E28 after 72 to 120 hrs by microdilution broth method; assay type: functional, organism-based
[16] = test system: Candida tropicalis; test: Antifungal activity against Candida tropicalis 156 after 72 to 120 hrs by microdilution broth method; assay type: functional, organism-based
[17] = test system: Candida albicans; test: Antifungal activity against Candida albicans ATCC 44859 after 72 to 120 hrs by microdilution broth method; assay type: functional, organism-based
[18] = test system: Trichophyton mentagrophytes; test: Antifungal activity against Trichophyton mentagrophytes after 72 to 120 hrs by microdilution broth method; assay type: functional, organism-based
[19] = test system: Klebsiella pneumoniae; test: Antibacterial activity against ESBL positive Klebsiella pneumoniae J 14368/08 after 24 to 48 hrs by microdilution broth method; assay type: functional, organism-based; summary of the method: as §1
[20] = test system: Klebsiella pneumoniae; test: Antibacterial activity against Klebsiella pneumoniae D 11750/08 after 24 to 48 hrs by microdilution broth method; assay type: functional, organism-based; summary of the method: as §1
[21] = test system: Enterococcus sp.; test: Antibacterial activity against Enterococcus sp. J 14365/08 after 24 to 48 hrs by microdilution broth method; assay type: functional, organism-based; summary of the method: as §1
[22] = test system: Staphylococcus epidermidis; test: Antibacterial activity against methicillin-resistant Staphylococcus epidermidis H 5996/08 after 24 to 48 hrs by microdilution broth method; assay type: functional, organism-based
[23] = test system: Pseudomonas aeruginosa; test: Antibacterial activity against Pseudomonas aeruginosa CCM 1961 after 24 to 48 hrs by microdilution broth method; assay type: functional, organism-based; summary of the method: as §1
[24] = test system: Escherichia coli; test: Antibacterial activity against Escherichia coli CCM 4517 after 24 to 48 hrs by microdilution broth method; assay type: functional, organism-based; summary of the method: as §1
[25] = test system: Staphylococcus aureus; test: Antibacterial activity against Staphylococcus aureus CCM 4516/08 after 24 to 48 hrs by microdilution broth method; assay type: functional, organism-based; summary of the method: as §1
[26] = test system: Staphylococcus epidermidis; test: Antibacterial activity against Staphylococcus epidermidis H 6966/08 up to 500 uM after 24 to 48 hrs by microdilution broth method; assay type: functional, organism-based; summary of the method: as §1
[27] = test system: Mycolicibacterium fortuitum; test: Antimycobacterial activity against pyrazinamide-resistant Mycobacterium fortuitum; assay type: functional
[28] = test system: Mycobacterium kansasii; test: Antimycobacterial activity against pyrazinamide-resistant Mycobacterium kansasii; assay type: functional
[29] = test system: Mycobacterium avium; test: Antimycobacterial activity against pyrazinamide-resistant Mycobacterium avium; assay type: functional
[30] = test system: Mycolicibacterium smegmatis; test: Antimycobacterial activity against pyrazinamide-resistant Mycobacterium smegmatis; assay type: functional
[31] = test system: Mycobacterium tuberculosis; test: Antimycobacterial activity against pyrazinamide-sensitive Mycobacterium tuberculosis; assay type: functional

Structure (SMILES) | MIC95 [1] [µM] | MIC95 [2] [µM] | MIC [3] | log K [6] | MIC [7] | MIC [8] | MIC [9] | Activity [10] | Activity [11] | Activity [12] | Activity [13] | Activity [14] | Activity [15] | Activity [16] | Activity [17] | Activity [18] | Activity [19] | Activity [20] | Activity [21] | Activity [22] | other results
NC[C@@H]1O[C@H](O[C@H]2[C@@H](O)[C@H](O[C@@H]3[C@@H](O)[C@H](N)C[C@H](N)[C@H]3O[C@H]3O[C@H](CN)[C@@H](O)[C@H](O)[C@H]3N)O[C@@H]2CO)[C@H](N)[C@@H](O)[C@@H]1O [FRAMYCETIN] | 7.81 (≈ 4.8 µg/mL) | 15.6 (≈ 9.6 µg/mL) |  |  |  |  |  |  |  |  |  |  |  |  |  |  |  |  |  |  | 
CC1(C)S[C@@H]2[C@H](NC(=O)Cc3ccccc3)C(=O)N2[C@H]1C(=O)O [PENICILLIN G] | 125 (≈ 41.8 µg/mL) | 250 (≈ 83.6 µg/mL) |  |  |  |  |  |  |  |  |  |  |  |  |  |  |  |  |  |  | 
CCCCCCCCNc1cncc(C(N)=O)n1 |  |  | 100 µM | 0.6514 | 100 µM | 100 µM | 6 µM | inactive | inactive | inactive | inactive | inactive | inactive | inactive | inactive | inactive | inactive | inactive | inactive | inactive | IC50 [4]: 161 µM; selectivity ratio [5]: 25.8; Activity [2]: inactive; Activity [23]: inactive; Activity [24]: inactive; Activity [25]: inactive; Activity [26]: inactive
O=C(O)c1cn(C2CC2)c2cc(N3CCNCC3)c(F)cc2c1=O [CIPROFLOXACIN] | 250 (≈ 82.8 µg/mL) | 250 (≈ 82.8 µg/mL) |  |  |  |  |  |  |  |  |  |  |  |  |  |  |  |  |  |  | 
NC(=O)c1cnc(Cl)cn1 |  |  | > 100 µg/mL | -0.3891 | > 100 µg/mL | 79 µM | 317 µM | inactive | inactive | inactive | inactive | inactive | inactive | inactive | inactive | inactive | inactive | inactive | inactive | inactive | MIC [27]: 8 µg/mL (≈ 50.8 µM); MIC [28]: 8 µg/mL (≈ 50.8 µM); IC50 [4]: 1600 µM; selectivity ratio [5]: 5; MIC [29]: 8 µg/mL (≈ 50.8 µM); MIC [30]: 8 µg/mL (≈ 50.8 µM); MIC [31]: 8 µg/mL (≈ 50.8 µM); Activity [2]: inactive; Activity [23]: inactive; Activity [24]: inactive; Activity [25]: inactive; Activity [26]: inactive
CCCCCCNc1cncc(C(N)=O)n1 | 62.5 (≈ 13.9 µg/mL) | 125 (≈ 27.8 µg/mL) | > 100 µg/mL | 0.2051 | > 100 µg/mL | > 100 µg/mL | 100 µg/mL | inactive | inactive | inactive | inactive | inactive | inactive | inactive | inactive | inactive | inactive | inactive | inactive | inactive | Activity [23]: inactive; Activity [24]: inactive; Activity [25]: inactive
CCCCCCCNc1cnc(C(N)=O)cn1 |  |  | > 100 µg/mL | 0.4658 | > 100 µg/mL | 53 µM | 53 µM | inactive | inactive | inactive | inactive | inactive | inactive | inactive | inactive | inactive | inactive | inactive | inactive | inactive | IC50 [4]: > 250 µM; selectivity ratio [5]: > 4.7; Activity [2]: inactive; Activity [23]: inactive; Activity [24]: inactive; Activity [25]: inactive; Activity [26]: inactive
